Experimental findings from PubChem BioAssay AID1916 (Vanderbilt High Throughput Screening Facility, 2009) are described below.

The term IC50 denotes the concentration that gives 50% inhibition.

Calls of active or inactive are those of the source. The rule behind the calls is not given here.

The target in the assay is ATP-sensitive inward rectifier potassium channel 1 (Homo sapiens) (UniProt P48048). Description: ROMK (Kir1.1) channel inhibitors among analogs, SAR follow-up, Tet-inducible ROMK cells, thallium flux, FluoZin2 (AID 1916). As to conditions: thallium flux FluoZin2 fluorescence; for % TPNQ activity: at 1 mM (top of the series). The method, boiled down:
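Test system: Tet-induced ROMK-expressing cells; also added: thallium stimulus buffer; dosing: 11 concentrations, threefold steps; times: 20 min room-temperature dye loading, 20 min compound preincubation; read-out: early F/F0 slope as % TPNQ activity; detection: FluoZin2 dye fluorescence following thallium addition; buffer or medium: serum-free medium during overnight Tet induction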

Sequence of ATP-sensitive inward rectifier potassium channel 1 (Homo sapiens) (P48048 whole entry, looked up): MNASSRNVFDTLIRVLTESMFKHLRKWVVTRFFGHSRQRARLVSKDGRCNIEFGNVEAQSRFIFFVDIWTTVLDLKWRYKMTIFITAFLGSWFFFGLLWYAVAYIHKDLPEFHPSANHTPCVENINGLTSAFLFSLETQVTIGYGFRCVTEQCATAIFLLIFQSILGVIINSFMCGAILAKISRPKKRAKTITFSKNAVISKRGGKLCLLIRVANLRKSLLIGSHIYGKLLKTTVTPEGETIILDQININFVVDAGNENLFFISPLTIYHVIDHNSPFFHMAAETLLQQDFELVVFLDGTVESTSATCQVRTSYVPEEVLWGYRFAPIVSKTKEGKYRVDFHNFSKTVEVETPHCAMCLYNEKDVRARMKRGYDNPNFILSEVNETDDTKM

Turning to `O=[N+]([O-])c1ccc(CN2CCOCCOCCN(Cc3ccc([N+](=O)[O-])cc3)CCOCC2)cc1`, the IC50 is 14.2 µM.
For the compound `COc1ccc(CN2CCOCCOCCN(Cc3ccc(OC)cc3)CCOCC2)cc1`, the IC50 entry is “inactive”.
On to `Oc1ccccc1CN1CCOCCOCCN(Cc2ccccc2O)CCOCC1`, for which the IC50 result was “inactive”.
For `CN(C)c1ccc(CN2CCOCCOCCN(Cc3ccc(N(C)C)cc3)CCOCC2)cc1`, the IC50 result is “inactive”.
For `COC(=O)c1ccc(CN2CCOCCOCCN(Cc3ccc(C(=O)OC)cc3)CCOCC2)cc1`, the IC50 was 32.6 µM.
In the case of `CC(C)c1ccc(CN2CCOCCOCCN(Cc3ccc(C(C)C)cc3)CCOCC2)cc1`, the IC50 entry was “inactive”.
Consider `COc1ccccc1CN1CCOCCOCCN(Cc2ccccc2OC)CCOCC1`, for which the IC50 result is “inactive”.
On the same count and under the same terms, with `O=[N+]([O-])c1ccccc1CN1CCOCCOCCN(Cc2ccccc2[N+](=O)[O-])CCOCC1` the figure was 6.62 µM.
`Cc1ccccc1CN1CCOCCOCCN(Cc2ccccc2C)CCOCC1`: the IC50 was 13.3 µM.
On the same count and under the same terms, to `Clc1ccc(CN2CCOCCOCCN(Cc3ccc(Cl)cc3)CCOCC2)cc1` belongs “inactive”.
On to `CSc1ccc(CN2CCOCCOCCN(Cc3ccc(SC)cc3)CCOCC2)cc1`, for which the “% TPNQ activity” value is “inactive”.
Consider `FC(F)(F)c1cc(CN2CCOCCOCCN(Cc3cc(C(F)(F)F)cc(C(F)(F)F)c3)CCOCC2)cc(C(F)(F)F)c1`, for which the half-inhibitory concentration (IC50) is 24.3 µM.
With `COc1ccc(CN2CCOCCOCCN(Cc3ccc(OC)nc3)CCOCC2)cn1`, the % TPNQ activity came out at 43.4%.
Regarding `Cc1ccsc1CN1CCOCCOCCN(Cc2sccc2C)CCOCC1`, the 50% inhibitory concentration (IC50) was 19.7 µM.
Regarding `FC(F)(F)c1cccc(CN2CCOCCOCCN(Cc3cccc(C(F)(F)F)c3)CCOCC2)c1`, the IC50 was 30.6 µM.
On to `N#Cc1ccccc1CN1CCOCCOCCN(Cc2ccccc2C#N)CCOCC1`, for which the IC50 was 8.53 µM.
Turning to `COc1cc(CN2CCOCCOCCN(Cc3cc(OC)cc(OC)c3)CCOCC2)cc(OC)c1`, the IC50 is 37.6 µM.
In the case of `N#Cc1cccc(CN2CCOCCOCCN(Cc3cccc(C#N)c3)CCOCC2)c1`, the IC50 was 0.324 µM.
On to `N#Cc1cc(CN2CCOCCOCCN(Cc3ccc(F)c(C#N)c3)CCOCC2)ccc1F`, for which the % TPNQ activity is 14.7%.
Take `COc1cccc(CN2CCOCCOCCN(Cc3cccc(OC)c3)CCOCC2)c1`: the IC50 was 25.2 µM.
